Laboratory results taken from publication PMC4245169 (ACS Chemical Biology, 2014).

What was measured:
E. coli 23S rRNA [1] = details: cited from earlier work
[2] = tested on: rabbit reticulocyte whole cell lysate (eukaryotic ribosomal preparation); assay: Cell free translation inhibition, rabbit reticulocyte lysate; type: biochemical
Procedure, shortened: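 Nuclease-treated rabbit reticulocyte lysate was preincubated with test compound at varying concentrations and all amino acids for 20 min at room temperature. Luciferase control template was then added, and translation ran at 30 °C for 90 min before stopping on ice for 5 min. Luminescence was read after luciferin addition. Samples were run in triplicate and normalized to vehicle control. IC50 was fit by logit regression and averaged over three independent experiments.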

[3] = tested on: E. coli whole cell extract (prokaryotic ribosomal preparation); assay: Cell free translation inhibition, E. coli S30 extract, luciferase reporter; type: biochemical; details: read-out: E. coli IC50, average of three independent experiments
Procedure, shortened: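 Test compound at varying concentrations preincubated 20 min at room temperature with E. coli S30 extract plus all amino acids. Luciferase control template then added and translation run 60 min at 37 °C, stopped on ice 5 min. Luminescence read right after luciferin addition. Triplicates normalised to vehicle control; macrolide positive controls. IC50 by logit regression, averaged over three independent experiments.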

E. coli 23S rRNA [4] = assay: CMCT chemical footprinting of 23S rRNA in intact 70S ribosomes; type: binding; details: primer 2180; peptolides and 7b 150 μM, clarithromycin 50 μM

Row | IC50 ([2]; read-out: rabbit retic. IC50, cell free translation, luciferase reporter, average of three independent experiments) | IC50 [3] | SMILES | protection of A752 (E. coli 23S rRNA [1]) | inhibition of eukaryotic translation (in words) ([2]; RRL, controls at 250 μM) | protection of U1963 from CMCT modification (E. coli 23S rRNA [4])
1 | – | – | CC[C@H]1OC(=O)[C@H](C)C(=O)[C@H](C)[C@@H](O[C@@H]2O[C@H](C)C[C@H](N(C)C)[C@H]2O)[C@](C)(OC)C[C@@H](C)C(=O)[C@H](C)[C@H]2N(CCCCn3cnc(-c4cccnc4)c3)C(=O)O[C@]12C [TEL, telithromycin] | protected | – | –
2 | > 250000 nM | 320 ± 120 nM | CC[C@H]1OC(=O)[C@H](C)[C@@H](O[C@H]2C[C@@](C)(OC)[C@@H](O)[C@H](C)O2)[C@H](C)[C@@H](O[C@@H]2O[C@H](C)C[C@H](N(C)C)[C@H]2O)[C@](C)(OC)C[C@@H](C)C(=O)[C@H](C)[C@@H](O)[C@]1(C)O [clarithromycin 1, clarithromycin] | – | inactive | available to CMCT modification
